The results in this text go back to ChEMBL document CHEMBL3867488 (ACS Med Chem Lett, 2016).

Each structure is given as a SMILES string.

In data set [1] the target is T1, Oxysterols receptor LXR-beta (Homo sapiens) (UniProt P55055).
T1 sequence (whole entry): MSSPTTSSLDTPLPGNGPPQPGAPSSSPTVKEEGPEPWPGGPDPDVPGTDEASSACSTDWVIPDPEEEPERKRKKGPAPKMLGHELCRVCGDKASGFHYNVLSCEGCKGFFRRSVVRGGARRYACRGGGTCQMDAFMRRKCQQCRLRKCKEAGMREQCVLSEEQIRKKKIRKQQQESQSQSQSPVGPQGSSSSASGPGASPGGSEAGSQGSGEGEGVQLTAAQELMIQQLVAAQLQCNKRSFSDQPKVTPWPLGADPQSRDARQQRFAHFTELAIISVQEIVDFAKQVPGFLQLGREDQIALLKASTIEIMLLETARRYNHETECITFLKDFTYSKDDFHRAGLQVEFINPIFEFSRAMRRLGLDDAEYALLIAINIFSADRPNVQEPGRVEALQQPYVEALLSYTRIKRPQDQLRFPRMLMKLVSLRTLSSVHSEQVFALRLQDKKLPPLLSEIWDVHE
Nature of the data set: Agonist activity at LXR-beta in human whole blood assessed as ABCG1 gene induction by measuring ABCA1 mRNA level after 4 hrs by SYBR-Green dye-based Q-PCR analysis relative to pan agonist 2-(4-(5-(5-cyano-1-(2,4-difluorobenzyl)-6-oxo-4-(trifluoromethyl)-1,6-dihydropyridin-2-yl)thiophen-2-yl)-3-methylphenyl)acetic acid. The format is tissue-based.

Data set [2] can be described thus: Plasma concentration in cynomolgus monkey at 0.1 mg/kg, po qd administered via gavage for 14 days measured after 5 hrs of last-dose by LC/MS/MS analysis. The format is ADME, organism-based, Macaca fascicularis. The gist of the method: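 Cynomolgus monkeys dosed daily for 14 days. On day 14, plasma drug concentration was taken 5 h post-dose. Plasma triglycerides were expressed as % elevation over baseline, with significance tested by ANOVA (p < 0.05).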

A short description of data set [3]: Effect on plasma triglyceride level in cynomolgus monkey at 0.1 mg/kg, po qd administered via gavage for 14 days measured after 24 hrs of last-dose relative to base line. The format is ADME, organism-based, Macaca fascicularis. The note with it: in vivo. The method, boiled down:
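Cynomolgus monkeys dosed for 14 days, with groups at 0.1, 0.3 and 1 mg/kg. Plasma triglycerides expressed as percent change over baseline, with significance by ANOVA. Plasma drug exposure sampled 5 h post-dose. ABCG1 induction in blood cells monitored in the same animals.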

Data set [4] deals with Retinoic acid receptor RXR-alpha/oxysterols receptor LXR-beta (Homo sapiens, UniProt P55055). Nature of the data set: Displacement of [3H]-24,25-epoxycholesterol from human LXRbeta/RXRalpha expressed in baculovirus infected Sf9 cells by scintillation proximity analysis. The gist of the method:
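Binding affinity measured using full-length LXRα–RXRα and LXRβ–RXRα heterodimers.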
Background: Displacement assays read how much labelled ligand stays bound in the presence of the test substance.

For data set [5], the target named is T1, Oxysterols receptor LXR-beta (Homo sapiens). Nature of the data set: Agonist activity at LXR-beta in human HeLa cells assessed as induction of ABCA1 by beta-galactosidase/luciferase reporter gene assay relative to control. The format is cell-based. The gist of the method: (§1)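 HeLa cells carrying endogenous LXRα and LXRβ receptors, transfected with an ABCA1 LXREx3 reporter construct; agonist-driven reporter induction measured.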

The target in data set [6] is T2, Oxysterols receptor LXR-beta (Homo sapiens, UniProt P55055).
T2 sequence (P55055 whole entry): T1 sequence (whole entry)
Kind of data set: Agonist activity at LXR-beta in human HeLa cells assessed as induction of ABCA1 by beta-galactosidase/luciferase reporter gene assay. The format is cell-based. The method, boiled down:
as §1
In general terms: Reporter assays use an easily measured gene product as a stand-in for the process of interest.

Data set [7] addresses T2, Oxysterols receptor LXR-beta. Nature of the data set: Agonist activity at LXR-beta in human whole blood assessed as ABCA1 gene induction by measuring ABCA1 mRNA level after 4 hrs by SYBR-Green dye-based Q-PCR analysis. In kind it is tissue-based.
For data set [8], the system named is Cynomolgus monkey. Nature of the data set: In vivo agonist activity at LXR-beta in cynomolgus monkey assessed as ABCG1 gene induction by measuring total RNA level at 1 mg/kg, po qd administered via gavage for 14 days measured after 5 to 6 hrs of last-dose relative to control. In kind it is functional, Macaca fascicularis. The method, boiled down: (§2)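 Cynomolgus monkeys dosed daily for 14 days. ABCG1 mRNA induction measured in blood cells on day 14 and expressed as fold change. Plasma drug concentration taken about 5 h post-dose. Plasma triglycerides also measured against baseline, with significance by ANOVA.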

In data set [9] the target is T3, Nuclear receptor subfamily 1 group I member 2 (Homo sapiens, UniProt O75469).
T3 sequence (O75469 whole entry): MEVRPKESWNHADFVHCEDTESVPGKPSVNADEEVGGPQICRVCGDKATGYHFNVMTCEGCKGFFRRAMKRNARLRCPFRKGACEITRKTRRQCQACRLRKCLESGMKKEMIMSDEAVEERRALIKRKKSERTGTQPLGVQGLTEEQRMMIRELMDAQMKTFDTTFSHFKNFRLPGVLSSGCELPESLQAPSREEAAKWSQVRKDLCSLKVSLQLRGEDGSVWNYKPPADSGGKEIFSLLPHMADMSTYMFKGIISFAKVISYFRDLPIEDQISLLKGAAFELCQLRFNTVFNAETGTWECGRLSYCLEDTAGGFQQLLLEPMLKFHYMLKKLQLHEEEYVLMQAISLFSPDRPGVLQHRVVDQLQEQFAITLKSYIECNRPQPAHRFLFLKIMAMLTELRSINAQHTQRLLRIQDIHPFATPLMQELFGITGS
Nature of the data set: Agonist activity at human PXR expressed in human HepG2 cells assessed as induction of CYP3A4 measured after 24 hrs by AlamarBlue dye-based luciferase reporter gene assay. In kind it is cell-based. In general terms: The colour change of resazurin is a common sign of viable cells or microbes.

Data set [10] addresses T3, Nuclear receptor subfamily 1 group I member 2. Kind of data set: Agonist activity at human PXR expressed in human HepG2 cells assessed as induction of CYP3A4 measured after 24 hrs by AlamarBlue dye-based luciferase reporter gene assay relative to control. The format is cell-based. As to conditions: hepg2, 24 h.
Data set [11] has as its target Alpha-1-acid glycoprotein 1 (Homo sapiens, UniProt P02763). Nature of the data set: Binding affinity to human alpha-1-AGP at 1 uM measured after 4 hrs by equilibrium dialysis method relative to control. The format is ADME. As to conditions: isolated protein, 4 h, 1 µM.
Data set [12] relates to Cynomolgus monkey. Kind of data set: In vivo agonist activity at LXR-beta in cynomolgus monkey assessed as ABCG1 gene induction by measuring total RNA level at 0.3 mg/ kg, po qd administered via gavage for 14 days measured 5 to 6 hrs post-dose. In kind it is functional, Macaca fascicularis. The gist of the method: as §2
The target of data set [13] is T4, Oxysterols receptor LXR-alpha (Homo sapiens, UniProt Q13133).
T4 sequence (Q13133 whole entry): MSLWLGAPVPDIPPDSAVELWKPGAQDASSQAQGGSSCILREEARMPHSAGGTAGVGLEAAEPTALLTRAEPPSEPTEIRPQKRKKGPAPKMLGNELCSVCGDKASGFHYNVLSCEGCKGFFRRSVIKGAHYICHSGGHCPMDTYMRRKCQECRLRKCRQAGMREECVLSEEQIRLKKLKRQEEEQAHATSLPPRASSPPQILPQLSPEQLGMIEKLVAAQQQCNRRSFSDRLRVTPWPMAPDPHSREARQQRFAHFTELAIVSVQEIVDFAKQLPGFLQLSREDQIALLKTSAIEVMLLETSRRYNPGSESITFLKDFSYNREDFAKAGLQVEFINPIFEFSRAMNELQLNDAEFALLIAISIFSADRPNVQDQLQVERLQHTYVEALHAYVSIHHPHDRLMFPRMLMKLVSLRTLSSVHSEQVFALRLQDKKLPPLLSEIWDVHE
Nature of the data set: Agonist activity at human LXR-alpha expressed in African green monkey CV1 cells measured after 18 to 20 hrs by luciferase reporter gene assay relative to pan agonist 1-(2,4-difluorobenzyl)-2-oxo-6-(4-phenoxyphenyl)-4-(trifluoromethyl)-1,2-dihydropyridine-3-carbonitrile. The format is cell-based. The note with it: CV-1, human; read-out: Efficacy.

Data set [14] can be described thus: Half life in cynomolgus monkey at 3 mg/kg, iv administered as 10 mins infusion by LC/MS/MS analysis. The format is ADME, organism-based, Macaca fascicularis. As to conditions: in vivo.

Chain of Alpha-1-acid glycoprotein 1 (P02763 whole entry): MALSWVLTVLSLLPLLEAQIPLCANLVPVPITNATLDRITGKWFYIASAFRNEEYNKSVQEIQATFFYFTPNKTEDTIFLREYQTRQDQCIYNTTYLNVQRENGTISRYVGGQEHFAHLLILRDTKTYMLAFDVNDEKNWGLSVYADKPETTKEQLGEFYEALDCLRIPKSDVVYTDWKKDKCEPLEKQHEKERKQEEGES
Chain of Retinoic acid receptor RXR-alpha/oxysterols receptor LXR-beta (P19793 whole entry, one chain of several): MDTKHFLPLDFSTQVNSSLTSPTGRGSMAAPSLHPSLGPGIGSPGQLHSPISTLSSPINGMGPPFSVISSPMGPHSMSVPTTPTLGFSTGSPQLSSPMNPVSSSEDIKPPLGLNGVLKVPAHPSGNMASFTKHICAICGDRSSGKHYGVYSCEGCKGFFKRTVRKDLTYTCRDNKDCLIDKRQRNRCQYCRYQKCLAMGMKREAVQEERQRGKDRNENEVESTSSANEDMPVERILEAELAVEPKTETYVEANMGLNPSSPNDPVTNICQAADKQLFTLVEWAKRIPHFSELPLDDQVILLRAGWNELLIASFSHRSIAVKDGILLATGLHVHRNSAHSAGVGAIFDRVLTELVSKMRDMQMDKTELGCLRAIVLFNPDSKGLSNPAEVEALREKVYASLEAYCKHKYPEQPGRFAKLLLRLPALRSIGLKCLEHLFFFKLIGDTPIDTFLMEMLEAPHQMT

As a reminder, the Ki is the equilibrium dissociation constant of an inhibitor or competing ligand from its target. Usually EC50 stands for the concentration that produces a half-maximal response. For `CC(C)(O)c1cn(-c2ccc(-c3cc(F)c(CO)c(S(C)(=O)=O)c3)cc2F)c(C(C)(C)c2c(Cl)cccc2Cl)n1` [BMS-852927], the Efficacy came out at 26% in data set [1] and 29% in data set [5]. The compound also yielded a concentration at 5 h in data set [2] of 7.5 nM. Besides, the values for the Activity in [3] and in [10] were 20% and 108%, respectively. The compound further yielded a Ki in [4] of 12 nM. The concentration giving a half-maximal response (EC50) in data set [6] was 0.6 nM; in data set [7] it was 9 nM; in [9], 1000 nM. For the same compound, the “fold change (FC)” value in [8] stood at 11; in [12] it was 15. For the same compound, the PB in data set [11] is given as 97.3%. Also, in data set [13], the Emax turned out to be 20%. The same compound came in with a t1/2 in data set [14] of 12 h.
